The results in this text go back to ChEMBL document CHEMBL4602702, “Red-Emitting Dibenzodiazepinone Derivatives as Fluorescent Dualsteric Probes for the Muscarinic Acetylcholine M2 Receptor” (J Med Chem, 2020).

Experiment [1] addresses T1, Muscarinic acetylcholine receptor M2 (Homo sapiens, UniProt P08172).
T1 sequence (P08172 whole entry): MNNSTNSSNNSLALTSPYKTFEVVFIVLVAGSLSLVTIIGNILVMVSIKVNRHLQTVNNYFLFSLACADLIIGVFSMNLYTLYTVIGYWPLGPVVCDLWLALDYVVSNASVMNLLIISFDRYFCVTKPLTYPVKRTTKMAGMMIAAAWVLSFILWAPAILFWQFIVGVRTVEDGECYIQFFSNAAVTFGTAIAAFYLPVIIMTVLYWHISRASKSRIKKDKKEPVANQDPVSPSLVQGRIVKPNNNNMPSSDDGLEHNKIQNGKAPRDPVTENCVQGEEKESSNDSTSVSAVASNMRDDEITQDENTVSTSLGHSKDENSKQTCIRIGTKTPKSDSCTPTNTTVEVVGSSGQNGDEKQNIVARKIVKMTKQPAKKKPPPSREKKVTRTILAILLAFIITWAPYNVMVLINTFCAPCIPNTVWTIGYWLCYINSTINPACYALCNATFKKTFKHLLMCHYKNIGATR
Put plainly: Displacement of 4-(2-((1E,3E)-5-((E)-3,3-Dimethyl-1-(6-oxo-6-((2-(3-(1-(4-(1-(2-oxo-2-(11-oxo-10,11-dihydro-5H-dibenzo[b,e][1,4]diazepin-5-yl)ethyl)piperidin-4-yl)butyl)-1H-imidazol-4-yl)propanamido)ethyl)-amino)hexyl)-5-sulfoindolin-2-ylidene)penta-1,3-dien-1-yl)-3,3-dimethyl-3H-indol-1-ium-1-yl)butane-1-sulfonateHydrotrifluoroacetate fluorescent tracer from human muscarinic M2 receptor expressed in […] cells measured after 60 mins by Hoechst H33342 dye based confocal plate reader assay. Type of experiment: cell-based.

The target of experiment [2] is T1, Muscarinic acetylcholine receptor M2. Put plainly: Displacement of 4-(2-((1E,3E)-5-((E)-1-(6-((3,5-Bis((2-(3-(1-(4-(1-(2-oxo-2-(11-oxo-10,11-dihydro-5H-dibenzo[b,e][1,4]diazepin-5-yl)ethyl)piperidin-4-yl)butyl)-1H-imidazol-4-yl)propanamido)ethyl)carbamoyl)benzyl)amino)-6-oxohexyl)-3,3-dimethyl-5-sulfoindolin-2-ylidene)penta-1,3-dien-1-yl)-3,3-dimethyl-3H-indol-1-ium-1-yl)butane-1-sulfonate Tris(hydrotrifluoroacetate) fluorescent tracer from human muscarinic M2 receptor expressed in […] cells measured after 60 mins by Hoechst H33342 dye based confocal plate reader assay. The experiment is classed as cell-based.

For experiment [3] the target is unchanged. Put plainly: Displacement of 4-(2-((1E,3E)-5-((E)-3,3-Dimethyl-1-(6-oxo-6-((2-(4-(4-(1-(2-oxo-2-(11-oxo-10,11-dihydro-5H-dibenzo[b,e][1,4]diazepin-5-yl)ethyl)piperidin-4-yl)butyl)piperazin-1-yl)ethyl)amino)hexyl)-5-sulfoindolin-2-ylidene)penta-1,3-dien-1-yl)-3,3-dimethyl-3H-indol-1-ium-1-yl)butane-1-sulfonate Bis(hydrotrifluoroacetate) fluorescent tracer from human muscarinic M2 receptor expressed in CHO-K9 cells by competition binding assay. Type of experiment: cell-based. Conditions: read-out: pA2 (converted). A digest of the protocol: (§1)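 High-content imaging competition binding at intact CHO-hM2R cells against fluorescent tracer at 10 nM. Separately, flow cytometry competition with the fluorescent tracer at 1 nM at live cells. Four-parameter logistic fits; mean ± SEM of at least two experiments in duplicate.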

Experiment [4] has the same target. Put plainly: Displacement of 4-(2-((1E,3E)-5-((E)-3,3-Dimethyl-1-(6-oxo-6-((2-(3-(1-(4-(1-(2-oxo-2-(11-oxo-10,11-dihydro-5H-dibenzo[b,e][1,4]diazepin-5-yl)ethyl)piperidin-4-yl)butyl)-1H-imidazol-4-yl)propanamido)ethyl)-amino)hexyl)-5-sulfoindolin-2-ylidene)penta-1,3-dien-1-yl)-3,3-dimethyl-3H-indol-1-ium-1-yl)butane-1-sulfonateHydrotrifluoroacetate fluorescent tracer from human muscarinic M2 receptor expressed in CHO-K9 cells by competition binding assay. Type of experiment: cell-based. As to conditions: read-out: pA2 (converted). The essentials:
as §1

Experiment [5] has the same target. Put plainly: Displacement of 4-(2-((1E,3E)-5-((E)-1-(6-((3,5-Bis((2-(3-(1-(4-(1-(2-oxo-2-(11-oxo-10,11-dihydro-5H-dibenzo[b,e][1,4]diazepin-5-yl)ethyl)piperidin-4-yl)butyl)-1H-imidazol-4-yl)propanamido)ethyl)carbamoyl)benzyl)amino)-6-oxohexyl)-3,3-dimethyl-5-sulfoindolin-2-ylidene)penta-1,3-dien-1-yl)-3,3-dimethyl-3H-indol-1-ium-1-yl)butane-1-sulfonate Tris(hydrotrifluoroacetate) fluorescent tracer from human muscarinic M2 receptor expressed in CHO-K9 cells by competition binding assay. The experiment is classed as cell-based. Conditions: read-out: pA2 (converted). A digest of the protocol: as §1

Experiment [6] shares this target. Put plainly: Displacement of 4-(2-((1E,3E)-5-((E)-3,3-Dimethyl-1-(6-oxo-6-((2-(4-(4-(1-(2-oxo-2-(11-oxo-10,11-dihydro-5H-dibenzo[b,e][1,4]diazepin-5-yl)ethyl)piperidin-4-yl)butyl)piperazin-1-yl)ethyl)amino)hexyl)-5-sulfoindolin-2-ylidene)penta-1,3-dien-1-yl)-3,3-dimethyl-3H-indol-1-ium-1-yl)butane-1-sulfonate Bis(hydrotrifluoroacetate) fluorescent tracer from human muscarinic M2 receptor expressed in CHO-K9 cells by FACSCalibur flow cytometry. Type of experiment: cell-based.

For experiment [7] the target is unchanged. Briefly: Displacement of 4-(2-((1E,3E)-5-((E)-3,3-Dimethyl-1-(6-oxo-6-((2-(4-(4-(1-(2-oxo-2-(11-oxo-10,11-dihydro-5H-dibenzo[b,e][1,4]diazepin-5-yl)ethyl)piperidin-4-yl)butyl)piperazin-1-yl)ethyl)amino)hexyl)-5-sulfoindolin-2-ylidene)penta-1,3-dien-1-yl)-3,3-dimethyl-3H-indol-1-ium-1-yl)butane-1-sulfonate Bis(hydrotrifluoroacetate) fluorescent tracer from human muscarinic M2 receptor expressed in […] cells measured after 60 mins by Hoechst H33342 dye based confocal plate reader assay. The experiment is classed as cell-based.

Experiment [8] addresses Muscarinic acetylcholine receptor M2 (Homo sapiens) (UniProt P08172). Briefly: Displacement of [3H]-UR-SK259 human muscarinic M2 receptor. Background: In a radioligand displacement assay an active substance lowers the binding of a labelled ligand.
In experiment [9] the target is T2, Muscarinic acetylcholine receptor M1 (Homo sapiens) (UniProt P11229).
T2 sequence (whole entry): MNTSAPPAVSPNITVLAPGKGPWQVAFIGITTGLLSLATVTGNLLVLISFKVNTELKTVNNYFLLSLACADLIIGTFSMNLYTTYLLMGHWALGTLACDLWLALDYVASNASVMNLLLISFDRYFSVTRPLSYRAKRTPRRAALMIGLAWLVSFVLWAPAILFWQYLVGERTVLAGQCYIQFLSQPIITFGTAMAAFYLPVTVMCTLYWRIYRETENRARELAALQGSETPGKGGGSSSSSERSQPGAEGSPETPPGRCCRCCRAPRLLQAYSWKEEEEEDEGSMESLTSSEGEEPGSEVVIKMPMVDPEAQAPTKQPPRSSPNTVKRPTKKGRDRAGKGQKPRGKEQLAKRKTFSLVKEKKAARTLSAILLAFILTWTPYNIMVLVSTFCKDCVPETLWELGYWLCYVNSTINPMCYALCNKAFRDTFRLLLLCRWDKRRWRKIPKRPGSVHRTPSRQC
Put plainly: Displacement of [3H]-NMS from human muscarinic M1 receptor expressed in CHO cells by scintillation counting method. Type of experiment: cell-based.

Experiment [10] has as its target T3, Muscarinic acetylcholine receptor M2 (Homo sapiens) (UniProt P08172).
T3 sequence (whole entry): T1 sequence (P08172 whole entry)
Put plainly: Displacement of [3h]-NMS from human muscarinic M2 receptor expressed in CHO cells by radioligand binding assay. The experiment is classed as cell-based.

Experiment [11] deals with T4, Muscarinic acetylcholine receptor M1 (Homo sapiens, UniProt P11229).
T4 sequence (P11229 whole entry): T2 sequence (whole entry)
Put plainly: Displacement of [3H]-QNB from truncated EGFP-fused human muscarinic M1 receptor expressed in HEK293 cells by […]. Type of experiment: cell-based.

Turning to `CCC(=O)NCc1cc(C(=O)NCCNC(=O)CCc2cn(CCCCC3CCN(CC(=O)N4c5ccccc5NC(=O)c5ccccc54)CC3)cn2)cc(C(=O)NCCNC(=O)CCc2cn(CCCCC3CCN(CC(=O)N4c5ccccc5NC(=O)c5ccccc54)CC3)cn2)c1`, the Ki in experiment [1] is 0.355 nM; in [2] it was 0.525 nM.

With `C[N+](C)(CCCCCC[N+](C)(C)CCCN1C(=O)c2ccccc2C1=O)CCCN1C(=O)c2ccccc2C1=O`, the Kb in experiment [3] was 148 nM; in experiment [4], 457 nM; in experiment [5] it was 200 nM. Also, the Ki in experiment [6] was 407 nM; in experiment [7] it was 1410 nM; in experiment [1] it was 646 nM; in experiment [2], 851 nM.

As for `CCC(=O)NCc1cc(C(=O)NCCN2CCC(N3CCC(n4c(=O)[nH]c5ccccc54)CC3)CC2)cc(C(=O)NCCN2CCN(CCCCC3CCN(CC(=O)N4c5ccccc5NC(=O)c5ccccc54)CC3)CC2)c1`, the affinity in experiment [8], expressed as Kd, was 0.813 nM.

As to `O=C1CCCN1CC#CCN1CCCC1` [OXOTREMORINE], the Ki was 851 nM in experiment [7], 1020 nM in experiment [1] and 1780 nM in experiment [2].

On to `Cc1scc2c1N(C(=O)CN1CCN(CCCCCCCCCCNC(=O)Cc3ccc4c(c3)C(C)(C)C3=C5C=C6C7=[N+](CCC6OC5CCN34)c3ccc(S(=O)(=O)[O-])cc3C7(C)C)CC1)c1ccccc1NC2=O` (stereo unspecified), for which the pK was determined as 10.5 in experiment [9] and 10.3 in experiment [10].

In experiment [11], `O=C(CCC1=[N+]2C(=Cc3ccc(-c4cccs4)n3[B-]2(F)F)C=C1)NCCOCCOCCOCCOCCOCCOCCCN1CCN(CC(=O)N2c3ccccc3C(=O)Nc3cccnc32)CC1` showed a Ki of 8.91 nM.

Broadly, the Ki is the equilibrium dissociation constant of an inhibitor or competing ligand from its target. The term Kd denotes the concentration at which binding is half-saturated.
